# High-throughput results: PubChem BioAssay, several laboratories
# CAL PDZ FP-1: CAL PDZ (human) peptide binding inhibition. purified CAL PDZ, TMR-peptide fluorescence polarization, 1 h. hit rate 0.92% among 300,000. inhibition, % at 24.9 µM. AID 602252;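 active = mean inhibition of at least 30% with at least half of replicates also reaching 30%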;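 also: 0% = DMSO neutral control and 100% = excess unlabeled competitor peptide PRC23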
# C-LANA FP: blocks KSHV LANA C-terminal domain binding to DNA | inhibition, % at 9 µM | hit rate 0.078% among 340,000 | MBP-C-LANA/FAM-LBS DNA binding, fluorescence polarization | AID 504423;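 active = highest replicate inhibition at or above 60% at 9 µM, even if other replicates fall short; inactive = all replicates below 60% inhibition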;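 also: 0% = neutral control wells and 100% = 4 µM acridine orange control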
# APOBEC3A inh: human APOBEC3A DNA deaminase inhibition. hit rate 0.41% among 330,000. inhibition, % at 20 µM. recombinant A3A, FAM/TAMRA ssDNA deamination fluorescence. AID 493011;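 active = at least 40% inhibition at 20 µM here, with at most 30% in a related deaminase screen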;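 also: plate controls were A3A with DMSO for no effect and wells lacking A3A enzyme for full effect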
# Target sequence (P31941 whole entry, looked up): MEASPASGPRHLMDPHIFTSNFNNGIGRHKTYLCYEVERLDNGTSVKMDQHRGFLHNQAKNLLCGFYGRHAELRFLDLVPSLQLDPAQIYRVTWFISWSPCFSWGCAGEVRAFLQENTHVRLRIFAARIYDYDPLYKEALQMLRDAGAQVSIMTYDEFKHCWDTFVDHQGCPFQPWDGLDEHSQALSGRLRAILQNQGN
# CAL PDZ FP-2: inhibitors of human CAL PDZ peptide binding | purified CAL PDZ, TMR-peptide fluorescence polarization, 1 h | inhibition, % at 20 µM | Q9HD26 | hit rate 0.02% among 330,000;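 active = highest replicate inhibition of at least 40%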;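 also: plate controls were DMSO neutral control wells for no effect and unlabeled competitor peptide control wells for full effect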
#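 material = purified tagged CAL PDZ domain construct (CerCALP) | buffer or medium = sodium phosphate/NaCl buffer pH 7.4 with TCEP, IgG, Thesit | reagent = TMR-labelled reporter peptide T*-PRC34 bound in PDZ groove | incubation = 1 h room-temperature incubation prior to read | measured by = fluorescence polarization (mP) | evaluation = percent inhibition from loss of millipolarization | control set = unlabelled peptide and DMSO controls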
# Keap1-Nrf2 PPI: inhibitors of human Keap1-Nrf2 protein-protein interaction; AID 504523; Keap1 Kelch-Nrf2 peptide fluorescence polarization, 1536-well; Q14145; hit rate 0.15% among 340,000; inhibition, % at 9.4 µM; in the data active = inhibition above about 12%;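 also: human Keap1 Kelch domain with fluorescein labeled Nrf2 9mer peptide probe; 0% = neutral control wells and 100% = peptide positive control; higher means more block of Keap1 binding to Nrf2 peptide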
# APOBEC3G inh: inhibitors of human APOBEC3G DNA deaminase. hit rate 0.28% among 330,000. Q9HC16. recombinant A3G, ssDNA deamination FAM/TAMRA fluorescence. inhibition, % at 20 µM;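 active = inhibition of at least 40% at 20 µM, with no more than 30% in the related APOBEC3A deaminase screen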;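 also: plate controls were DMSO wells with A3G for no effect and wells lacking A3G enzyme for full effect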
# Target sequence (Q9HC16 whole entry, looked up): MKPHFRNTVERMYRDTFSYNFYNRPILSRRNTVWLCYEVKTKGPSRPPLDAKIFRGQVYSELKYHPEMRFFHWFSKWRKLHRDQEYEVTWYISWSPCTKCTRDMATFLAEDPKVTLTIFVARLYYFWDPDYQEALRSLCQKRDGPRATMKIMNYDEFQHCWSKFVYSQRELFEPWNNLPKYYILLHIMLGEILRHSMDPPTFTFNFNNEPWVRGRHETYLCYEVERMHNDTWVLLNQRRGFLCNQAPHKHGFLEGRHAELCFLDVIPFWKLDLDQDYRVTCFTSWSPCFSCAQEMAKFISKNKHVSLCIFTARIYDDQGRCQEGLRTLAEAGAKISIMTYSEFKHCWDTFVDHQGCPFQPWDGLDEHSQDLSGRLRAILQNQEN
# A3A conf: APOBEC3A (human) deaminase inhibition, confirmed; shares compounds with APOBEC3A inh; recombinant A3A, ssDNA deaminase UDG fluorescence assay; inhibition, % at 20 µM; hit rate 63% among 1,400; AID 493151;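 active = inhibition reaching a set limit, 80% of the first screen's cutoff, at 20 µM in any replicate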;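 also: plate controls were DMSO wells with A3A for no effect and wells lacking A3A enzyme for full effect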
# UDG A3A counter: inhibits UDG, flagging false APOBEC3A inhibitors. shares compounds with APOBEC3A inh. UDG counterscreen, FAM/TAMRA uracil oligo fluorescence. inhibition, % at 20 µM. 1,000 tested, under 10 active. AID 504714; call rule not given here
# An asterisk follows results filed as active; . = no result shown. The list is not random: actives were taken first. Their share in the collection is about 1.7%.
SMILES,CAL PDZ FP-1,C-LANA FP,APOBEC3A inh,CAL PDZ FP-2,Keap1-Nrf2 PPI,APOBEC3G inh,A3A conf,UDG A3A counter
CCCc1cc(C(=O)N2CCN(c3ccccc3C)CC2)cs1,-6.9,0.7,-3.0,-1.4,4.0,-7.6,.,.
CCc1cc(=O)oc2cc(C)c(CN3CCCC3)c(O)c12,.,0.8,41.1*,0.3,-2.4,17.0,54.3*,.
Cc1nc(SCC(=O)O)c2oc3ccccc3c2n1,-7.6,-1.1,-1.0,-0.5,1.7,-0.4,.,.
Cc1ccc(N=C2NC(=O)/C(=C\c3cccs3)S2)cc1C,-2.9,-0.1,-1.0,-0.9,-3.4,-9.7,.,.
O=S(=O)(c1cccc2cccc(Cl)c12)N1CCCC1,.,0.5,-0.4,-1.2,-2.5,-4.3,.,.
COc1ccc(-n2ncc3c(=O)n(CC(C)=O)cnc32)cc1,3.4,1.5,42.8*,-0.4,1.0,-3.4,-3.2,-1.7
O=C(O)c1ccc(/C=N/N2CCN(c3ccccc3)CC2)cc1,.,.,-2.1,0.9,2.0,-2.8,.,.
O=C(c1cccnc1)N1CCN(c2ccc(Cl)cc2)CC1,-3.6,1.1,47.7*,-0.1,-5.3,-6.0,-4.2,-1.6
Cc1cccc(C)c1NC(=O)C(C)Sc1n[nH]c(-c2ccncc2)n1 (centres undefined),.,0.4,82.0*,-0.6,-1.2,-8.3,-10.4,1.3
COc1ccc(C(=O)Nc2ccc(S(=O)(=O)N3CCCC3)cc2)cc1[N+](=O)[O-],-4.6,-0.9,-2.1,.,-4.4,-6.5,.,.
Cn1c(CCC(=O)Nc2cc(S(C)(=O)=O)ccc2Cl)nc2cc(S(=O)(=O)N3CCOCC3)ccc21,-1.0,1.2,73.8*,-2.5,0.7,26.1,76.2*,2.7
C=CCOc1ccc(C(=O)Nc2ccccc2C(=O)NCc2cccnc2)cc1,-0.6,0.2,42.6*,-6.2,-7.3,4.6,33.8*,-1.1
CC(=O)NC(CCS(C)(=O)=O)C(=O)Nc1ccc(Oc2ccccc2)cc1 (centres undefined),.,-2.7,-4.0,0.0,5.2,-9.2,.,.
COC(=O)c1cccc(Cn2cc([N+](=O)[O-])cn2)c1,.,.,1.9,.,.,-3.9,.,.
COc1ccccc1NC(=O)/C(=C\c1cccnc1)NC(=O)c1ccccc1,-1.4,-1.5,-2.5,-0.8,-1.9,-20.1,.,.
CCOc1cc(N2CCOCC2)c(OCC)cc1NS(=O)(=O)c1cc(NC(C)=O)ccc1OC,.,2.7,46.3*,-0.2,-2.2,5.8,19.7*,-3.4
O=C(Nc1cccc2ncccc12)c1ccc(Cl)cc1,7.1,0.0,65.5*,-1.5,-5.5,19.9,41.7*,.
Cc1ccc(C)c(NC(=O)c2cc[n+](C)cc2)c1,-3.0,0.2,78.9*,-0.1,-0.8,8.6,68.8*,-2.0
CCc1noc(C)c1C(=O)NNC(=O)c1cc(OC)cc(OC)c1,1.6,-1.8,2.6,0.6,-0.3,-0.2,.,.
CCSCCNC(=O)c1cc(-n2cnnc2)ccc1Cl,-1.2,-0.3,60.2*,0.1,-3.7,25.3,60.5*,2.0
COc1cc(Cl)ccc1NC(=O)COc1ccccc1C(=O)NN,.,-0.9,1.3,-1.5,-0.7,-7.8,.,.
CCn1c(/C=C/c2cc[n+](C)cc2)nc2ccccc21,-3.2,7.7,52.6*,-0.1,3.3,11.5,46.6*,.
Cn1nnc2ccccc2c1=O,-0.3,-0.6,-1.0,-1.6,1.3,-3.4,.,.
COC/C=C/C1=CC2=CC(=O)C(C)(OC(=O)c3ccco3)C(=O)C2=CO1 (centres undefined),.,.,57.9*,.,.,26.3,60.3*,.
CCN(CC)c1ccc(C2NC(=O)c3ccccc3N2)cc1 (centres undefined),-2.6,-0.4,.,0.0,-0.5,.,.,.
SMILES,CAL PDZ FP-1,C-LANA FP,APOBEC3A inh,CAL PDZ FP-2,Keap1-Nrf2 PPI,APOBEC3G inh,A3A conf,UDG A3A counter
CCN(CC)CCN1C(=O)C(=O)/C(=C(/O)c2ccc(S(=O)(=O)N3CCOCC3)cc2)C1c1ccc(Cl)cc1 (centres undefined),-0.7,-0.6,-3.5,-0.1,-2.7,-9.1,.,.
Cc1ccc(NC(=O)CN2C(=O)S/C(=C/c3ccc(-c4cc(C(=O)O)ccc4C)o3)C2=O)cc1C,0.6,7.9,63.2*,-2.3,3.9,12.3,43.0*,-3.9
Cc1ccc(C(=O)O)cc1-c1ccc(C=C2C(=O)c3ccccc3C2=O)o1,-0.5,10.2,43.8*,0.5,-7.0,12.3,35.5*,-1.7
COc1ccc2c(c1)c(=O)oc1cc(OCC(=O)N3CCC(C)CC3)ccc12,.,-0.5,54.1*,-0.3,1.6,27.9,49.1*,-1.1
CCOc1cc(N2CCOCC2)c(OCC)cc1NC(=O)CN1C(=O)N(C)C2(CCCCC2)C1=O,-3.6,0.6,4.2,0.2,3.8,-6.2,.,.
O=C(NCCC1=CCCCC1)C1CCC(CNS(=O)(=O)c2ccccc2)CC1 (centres undefined),-3.5,-0.9,8.4,-0.4,3.3,-0.3,.,.
CCn1c(SCC(=O)N2CCCC2)nnc1-c1ccc(N)cc1,-13.0,-0.8,43.6*,-1.6,-4.2,24.6,64.7*,2.7
CN(C)Cc1c(C(=O)N/N=C/c2ccncc2)nnn1-c1nonc1N,0.3,-0.5,48.0*,-1.5,3.9,-8.8,0.4,-1.1
CCN1CCN(c2ccc(S(=O)(=O)N3CCCCC3)cc2NC(=O)c2ccc([N+](=O)[O-])o2)CC1,-4.7,-5.2,53.1*,0.5,-10.7,5.5,33.4*,.
O=C(Nc1ccccc1)c1ccc(CN2CCc3ccccc3C2)cc1,5.3,0.3,2.9,0.8,-4.0,0.7,.,.
C[n+]1cnn2c1SCC1(COC1)C2,-1.9,0.3,45.4*,-1.4,-0.9,26.1,85.0*,-0.8
CCN(c1ccccc1)S(=O)(=O)c1cc(C(=O)OC(C)C(=O)Nc2ccc3c(c2)OCCO3)ccc1C (centres undefined),4.5,-0.9,50.2*,-0.7,-5.1,12.7,36.6*,0.7
Cc1nn(C(C)C(=O)Nc2ccc(Cl)cn2)c(C)c1[N+](=O)[O-] (centres undefined),-3.2,0.6,52.0*,-2.2,7.1,-1.1,8.8,-0.4
N#CCc1nn(-c2ccc(Cl)cc2)c(N)c1C#N,-0.6,0.8,-1.4,-0.1,-1.9,-7.9,.,.
CCCc1nc2ccccc2c(C(=O)N(CC)CC(=O)NCc2cccs2)c1CC,.,0.3,50.5*,-2.1,-1.7,5.2,2.1,.
CN(CC(=O)Nc1cccc(F)c1)C(=O)c1ccc2c(c1)OCCO2,-0.4,1.3,40.3*,-0.8,-4.2,4.1,2.3,.
C[N+]12CCCCC1C(COC(=O)c1ccc3c(c1)OCO3)CCC2 (centres undefined),-2.3,0.7,58.1*,-2.2,0.9,27.7,47.9*,.
COC(=O)C(C)N1C(=O)S/C(=C\c2ccc(-c3ccc(C(=O)O)cc3C)o2)C1=O (centres undefined),-14.2,7.3,51.0*,-1.9,-7.8,12.0,62.2*,-2.2
